Measured values from ChEMBL document CHEMBL4152263, “Novel anticancer hybrids from diazen-1-ium-1,2-diolate nitric oxide donor and ROS inducer plumbagin: Design, synthesis and biological evaluations” (Eur J Med Chem, 2018).

Legend:
[1] = system: MDA-MB-231; test: Cytotoxicity against human MDA-MB-231 cells assessed as growth inhibition at 10 uM after 48 hrs by MTT assay relative to control; type: functional; settings: MDA-MB-231, 48 h, read-out: GI
Method in brief: (§1)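 Single-concentration MTT screen. Cells were seeded, allowed to adhere for 24 h, and exposed to compound for 48 h. MTT (5 mg/mL) was added for the last 4 h, then DMSO, with absorbance read at 570 nm. Result is inhibition rate (%) at the stated concentration; mean of three independent experiments.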

[2] = system: A549; test: Cytotoxicity against human A549 cells assessed as growth inhibition at 10 uM after 48 hrs by MTT assay relative to control; type: functional; settings: A549, 48 h, read-out: GI; method in brief: as §1
[3] = system: HepG2; test: Cytotoxicity against human HepG2 cells assessed as growth inhibition at 10 uM after 48 hrs by MTT assay relative to control; type: functional; settings: HepG2, 48 h, read-out: GI; method in brief: as §1
[4] = system: MDA-MB-231; test: Cytotoxicity against human MDA-MB-231 cells assessed as growth inhibition after 48 hrs by MTT assay; type: functional, cell-based; settings: MDA-MB-231, 48 h
Method in brief: (§2)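 Cells seeded at 5.0 × 10^4/ml and left 24 h to adhere, then exposed to a range of test-compound concentrations for 44 h. MTT (5 mg/mL) was added for a further 4 h at 37 °C. Supernatant was removed, DMSO added, and OD read at 570 nm. IC50 after 48 h total exposure; mean ± SD, n = 3.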

[5] = system: HepG2; test: Cytotoxicity against human HepG2 cells assessed as growth inhibition after 48 hrs by MTT assay; type: functional, cell-based; settings: HepG2, 48 h; method in brief: as §2
[6] = system: A549; test: Cytotoxicity against human A549 cells assessed as growth inhibition after 48 hrs by MTT assay; type: functional, cell-based; settings: A549, 48 h; method in brief: as §2
[7] = system: HCT-116; test: Cytotoxicity against human HCT116 cells assessed as growth inhibition after 48 hrs by MTT assay; type: functional, cell-based; settings: HCT-116, 48 h; method in brief: as §2
[8] = system: HK-2; test: Cytotoxicity against human HK2 cells assessed as growth inhibition after 48 hrs by MTT assay; type: cell-based; settings: HK-2, 48 h; method in brief: as §2
[9] = system: WRL68; test: Cytotoxicity against human WRL68 cells assessed as growth inhibition after 48 hrs by MTT assay; type: cell-based; settings: WRL68, 48 h; method in brief: as §2
[10] = system: A549; test: Induction of reactive oxygen species formation in human A549 cells at 5 uM after 24 hrs by DCFH-DA probe-based flow cytometric analysis relative to control; type: functional
[11] = system: MDA-MB-231; test: Cytotoxicity against human MDA-MB-231 cells assessed as growth inhibition at 20 uM after 48 hrs by MTT assay relative to control; type: functional; settings: MDA-MB-231, 48 h, read-out: GI; method in brief: as §1
[12] = system: HepG2; test: Cytotoxicity against human HepG2 cells assessed as growth inhibition at 20 uM after 48 hrs by MTT assay relative to control; type: functional; settings: HepG2, 48 h, read-out: GI; method in brief: as §1
[13] = system: A549; test: Cytotoxicity against human A549 cells assessed as growth inhibition at 20 uM after 48 hrs by MTT assay relative to control; type: functional; settings: A549, 48 h, read-out: GI; method in brief: as §1

## CC1=C(CCC(=O)OCCCO/[N+]([O-])=N/N2CCOCC2)C(=O)c2c(O)cccc2C1=O
[1]
  inhibition of growth at 10 µM: 28.6%
[2]
  inhibition of growth at 10 µM: 26.9%
[3]
  inhibition of growth at 10 µM: 28%

## CC1=CC(=O)c2c(O)cccc2C1=O [PLUMBAGIN]
[1]
  inhibition of growth at 10 µM: 73.8%
[2]
  inhibition of growth at 10 µM: 60.7%
[3]
  inhibition of growth at 10 µM: 58.9%
[4]
  IC50: 6.5 µM
[5]
  IC50: 9.17 µM
[6]
  IC50: 8.9 µM
[7]
  IC50: 9.8 µM
[8]
  IC50: 23.6 µM
[9]
  IC50: 15.4 µM
[10]
  fold change (FC): 1.34

## CC1=C(CCC(=O)OCO/[N+]([O-])=N/N2CCOCC2)C(=O)c2c(O)cccc2C1=O
[1]
  inhibition of growth at 10 µM: 37.2%
[2]
  inhibition of growth at 10 µM: 40.3%
[3]
  inhibition of growth at 10 µM: 31.3%
[4]
  IC50: 13.5 µM
[5]
  IC50: 16.5 µM
[6]
  IC50: 12.3 µM
[7]
  IC50: 15.6 µM
[8]
  IC50: 24.6 µM
[9]
  IC50: 19.3 µM

## CC1=C(CCCC(=O)OCCCCO/[N+]([O-])=N/N2CCOCC2)C(=O)c2c(O)cccc2C1=O
[1]
  inhibition of growth at 10 µM: 30.6%
[2]
  inhibition of growth at 10 µM: 38.2%
[3]
  inhibition of growth at 10 µM: 32.2%

## CC1=C(CCCC(=O)O)C(=O)c2c(O)cccc2C1=O
[11]
  inhibition of growth at 20 µM: 9.9%
[12]
  inhibition of growth at 20 µM: 28.6%
[13]
  inhibition of growth at 20 µM: 8.5%

## CC1=C(CCCC(=O)OCCCO/[N+]([O-])=N/N2CCOCC2)C(=O)c2c(O)cccc2C1=O
[1]
  inhibition of growth at 10 µM: 9.5%
[2]
  inhibition of growth at 10 µM: 11.3%
[3]
  inhibition of growth at 10 µM: 8.2%

## CC1=C(CCC(=O)OCO/[N+]([O-])=N/N2CCCC2)C(=O)c2c(O)cccc2C1=O
[1]
  inhibition of growth at 10 µM: 31.6%
[2]
  inhibition of growth at 10 µM: 32.9%
[3]
  inhibition of growth at 10 µM: 29.8%
[4]
  IC50: 15.2 µM
[5]
  IC50: 17.8 µM
[6]
  IC50: 16.4 µM
[7]
  IC50: 17.2 µM
[8]
  IC50: 25.6 µM
[9]
  IC50: 19.5 µM

## CC1=C(CCC(=O)OCCO/[N+]([O-])=N/N2CCOCC2)C(=O)c2c(O)cccc2C1=O
[1]
  inhibition of growth at 10 µM: 35.7%
[2]
  inhibition of growth at 10 µM: 30.3%
[3]
  inhibition of growth at 10 µM: 32.5%

## CC1=C(CCC(=O)OCCCCO/[N+]([O-])=N/N2CCOCC2)C(=O)c2c(O)cccc2C1=O
[1]
  inhibition of growth at 10 µM: 29.4%
[2]
  inhibition of growth at 10 µM: 24.4%
[3]
  inhibition of growth at 10 µM: 28.8%
